Assay results reported in ChEMBL document CHEMBL1132620, “Piperazine imidazo[1,5-a]quinoxaline ureas as high-affinity GABAA ligands of dual functionality” (J Med Chem, 1999).
Active and inactive are the calls of the source. The calls are words filed in the database; no cut-off is given here.

Legend:
[1] = biological target: T1, GABA-A receptor; anion channel (Rattus norvegicus) (UniProt O09028+P15431+P18506+P18508+P19969+P20236+P23574+P23576+P28471+P28473+P30191+P62813+P63079+P63138+Q91ZM7+Q9ES14); experiment: (§1) Displacement of [3H]flunitrazepam from GABA-A benzodiazepine receptor of rat cortical membranes; format: cell membranes; design: concentration or dose not given beside the values; details: Membrane, concentration not given here
Summary of the method: (§2)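 Rat membranes incubated 60 min at 4 °C with [3H]flunitrazepam, 50 µg membrane protein and graded test drug in 200 µL containing NaCl, 10 mM Hepes/Tris pH 7.4 and 1 mM MgCl2; bound ligand separated by rapid filtration on GF/B; mean affinity, SE ≤10% of mean.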

[2] = biological target: GABA-A receptor; anion channel; experiment: as §1; format: cell membranes, Membrane; summary of the method: as §2
[3] = biological target: T1, GABA-A receptor; anion channel (Rattus norvegicus); experiment: Shift in [35S]TBPS binding to GABA-A Benzodiazepine receptor of rat brain membrane
[4] = biological target: T2, GABA-A receptor; alpha-1/beta-2/gamma-2 (Homo sapiens) (UniProt P14867+P47870+P18507); experiment: (§3) In vitro GABA-mediated chloride current in A293 cells expressing GABA-A benzodiazepine receptor alpha-1-beta-2-gamma-2 subunits at 5 uM; format: functional, cell-based; details: HEK293
Mus musculus [5] = species on record: Mus musculus; experiment: Ability to antagonize the muscle relaxation effect in mice caused by a benzodiazepine full agonist, triazolam.; format: functional
Summary of the method: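 Muscle relaxation induced by triazolam; test compound and triazolam given separately, traction scored 30 min after dosing; ED50 for blocking the relaxant effect.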

Mus musculus [6] = experiment: In vivo efficacy is evaluated by percent control of cerebellar GMP levels in (drug+stress) treated mice/mice under stress; format: functional; design: concentration or dose not given beside the values
Summary of the method: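 Male CF-1 mice given drug orally in vehicle 122 before electric footshock stress, controls given vehicle (1 mL/100 g); killed 30 min after treatment; cerebellum homogenized in 1% perchloric acid, iced 30 min, boiled 5 min, spun 17000g 20 min; supernatant cGMP by radioimmunoassay, expressed as % of stress control.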

Mus musculus [7] = experiment: In vivo acute electroshock physical dependence activity in mice; Not active.; format: functional, organism-based
Rattus norvegicus [8] = experiment: In vivo efficacy evaluated for ability to antagonize metrazole induced clonic convulsions in rat after ip injection; format: functional
Rattus norvegicus [9] = experiment: Mean number of shocks produced by CDPZ in rats at a dose of 12 mg/kg was determined by vogel's punished licking assay; format: functional
Summary of the method: (§4)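 Vogel punished licking test in rats; number of shocks accepted recorded per dose group (n 6–10); each dose compared with the 0 mg/kg group of the same experiment by Wilcoxon rank sum test.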

Rattus norvegicus [10] = experiment: Mean number of shocks produced by the compound in rats at a dose of 0 mg/kg was determined by vogel's punished licking assay; format: functional; summary of the method: as §4
Rattus norvegicus [11] = experiment: Mean number of shocks produced by the compound in rats at a dose of 0.3 mg/kg was determined by vogel's punished licking assay; format: functional; summary of the method: as §4
Rattus norvegicus [12] = experiment: Mean number of shocks produced by the compound in rats at a dose of 1 mg/kg was determined by vogel's punished licking assay; format: functional; summary of the method: as §4
Rattus norvegicus [13] = experiment: Mean number of shocks produced by the compound in rats at a dose of 10 mg/kg was determined by vogel's punished licking assay; format: functional; summary of the method: as §4
Rattus norvegicus [14] = experiment: Mean number of shocks produced by the compound in rats at a dose of 3 mg/kg was determined by vogel's punished licking assay; format: functional; summary of the method: as §4
[15] = biological target: T2, GABA-A receptor; alpha-1/beta-2/gamma-2 (Homo sapiens); experiment: as §3; format: functional, cell-based; details: HEK293; remark: listed apart in the source
[16] = Area under the curve was determined for the compound after iv dose of 4.97 mg/kg in rats; format: ADME, organism-based; design: dose 4.97 mg/kg, route intravenous; details: rat, in vivo
[17] = Total plasma clearance was determined for the compound after iv dose of 4.97 mg/kg in rats; format: ADME, organism-based; design: dose 4.97 mg/kg, route intravenous; details: rat, read-out: Clp (converted)
[18] = Area under curve was determined for the compound after po dose of 5.03 mg/kg in rats; format: ADME, organism-based; design: dose 5.03 mg/kg, route oral; details: rat, in vivo
[19] = Maximum serum concentration was determined for the compound after po dose of 5.03 mg/kg in rats; format: ADME, organism-based; design: dose 5.03 mg/kg, route oral; details: rat
[20] = Oral bioavailability at a dose of 5.03 mg/kg in rats; format: ADME, organism-based; details: rat, in vivo
[21] = Time at which Cmax was reached was determined for the compound after po dose of 5.03 mg/kg in rats; format: ADME, organism-based; design: dose 5.03 mg/kg, route oral; details: rat, in vivo
Summary of the method: (§5)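 Male Sprague–Dawley rats dosed orally with compound in a solution formulation, n = 3–4 per compound; serum drug concentrations measured over time, lower limit of quantitation 50 ng/mL. Tmax reported as the range of observed values across animals.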

[22] = half-life after po dose of 5.03 mg/kg in rats; format: ADME, organism-based; design: dose 5.03 mg/kg, route oral; details: rat, in vivo
[23] = biological target: GABA A receptor alpha-3/beta-2/gamma-2 (Homo sapiens) (UniProt P47870+P18507+P34903); experiment: In vitro GABA-mediated chloride current in A293 cells expressing GABA-A benzodiazepine receptor alpha-3-beta-2-gamma-2 subunits at 5 uM; format: functional, cell-based; details: HEK293
[24] = Half-life after iv dose of 4.97 mg/kg in rats; format: ADME, organism-based; design: dose 4.97 mg/kg, route intravenous; details: rat, in vivo
Mus musculus [25] = experiment: In vivo efficacy was evaluated for their ability to antagonize metrazole induced clonic convulsants in rat after ip injection.
Mus musculus [26] = experiment: In vivo efficacy is evaluated by percent control of cerebellar GMP content in CF1 mice and result is expressed as crebrellar GMP levels in (drug+stress) treated mice and mice under stress.; format: functional
Summary of the method: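 Male CF-1 mice dosed orally in vehicle 122 (controls get vehicle, 1 mL/100 g), then given electric footshock stress. Killed 30 min after dosing. Cerebellum homogenized in 10 volumes of 1% perchloric acid, kept 30 min on ice, boiled 5 min, spun 17000g for 20 min. cGMP measured by radioimmunoassay. Expressed as % of the (drug + stress)/stress response versus vehicle-shock controls.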

Mus musculus [27] = species on record: Mus musculus; experiment: Compound was evaluated for their ability to antagonize the muscle relaxation effects of benzodiazepine full agonist, triazolam.
[28] = Total plasma clearance Clp was determined for the compound after iv dose of 5.06 mg/kg in rats; format: ADME, organism-based; design: dose 5.06 mg/kg, route intravenous; details: rat, read-out: Clp (converted)
[29] = Area under curve was determined for the compound after iv dose of 5.06 in rats; format: ADME, organism-based; details: rat, in vivo
[30] = Area under curve was determined for the compound after po dose of 5.01 mg/kg in rats; format: ADME, organism-based; design: dose 5.01 mg/kg, route oral; details: rat, in vivo
[31] = Maximum serum concentration was determined for the compound after po dose of 5.01 mg/kg in rats; format: ADME, organism-based; design: dose 5.01 mg/kg, route oral; details: rat
[32] = Oral bioavailability at a dose of 5.01 mg/kg in rats; format: ADME, organism-based; details: rat, in vivo
[33] = Time at which Cmax was reached was determined for the compound after po dose of 5.01 mg/kg in rats; format: ADME, organism-based; design: dose 5.01 mg/kg, route oral; details: rat, in vivo; summary of the method: as §5
[34] = Half-life after iv dose of 5.06 mg/kg in rats; format: ADME, organism-based; design: dose 5.06 mg/kg, route intravenous; details: rat, in vivo
[35] = Half-life after po dose of 5.01 mg/kg in rats; format: ADME, organism-based; design: dose 5.01 mg/kg, route oral; details: rat, in vivo
Mus musculus [36] = experiment: In vivo acute electroshock physical dependence activity in mice; Inactive; format: functional, organism-based

CC(C)N1[C@H](C)CN(C(=O)N2Cc3c(C(=O)OC(C)(C)C)ncn3-c3ccc(Cl)cc32)C[C@@H]1C
inhibition [1]: 85% | Ki [2]: 5.16 nM | Shift [3]: -0.97 | Change in Cl- current [4]: -0.32 | ED50 (Mus musculus [5]): > 30 mg/kg | Control (Mus musculus [6]): 52% | Acute electroshock activity (Mus musculus [7]): inactive | ED50 (Rattus norvegicus [8]): 35.3 mg/kg | Mean no. of shocks (Rattus norvegicus [9]): 26 | Mean no. of shocks (Rattus norvegicus [10]): 6.6 | Mean no. of shocks (Rattus norvegicus [11]): 6.3 | Mean no. of shocks (Rattus norvegicus [12]): 5.3 | Mean no. of shocks (Rattus norvegicus [13]): <3.4 | Mean no. of shocks (Rattus norvegicus [14]): 5 | Change in Cl- current [15]: 0.9

C[C@@H]1CN(C(=O)N2Cc3c(C(=O)OC(C)(C)C)ncn3-c3ccc(C(F)(F)F)cc32)C[C@H](C)N1
AUC [16]: 7470 ng·h/mL | clearance [17]: 12.2 mL/min/kg | AUC [18]: 6430 ng·h/mL | Cmax [19]: 1160 ng/mL | bioavailability [20]: 84% | Tmax [21]: 1 h | half-life [22]: 2.7 h | inhibition [1]: 52% | Ki [2]: 32.4 nM | Shift [3]: 0.31 | Change in Cl- current [4]: 0.5 | Change in Cl- current [23]: 0.1 | ED50 (Mus musculus [5]): > 30 mg/kg | Control (Mus musculus [6]): 36% | Acute electroshock activity (Mus musculus [7]): inactive | ED50 (Rattus norvegicus [8]): 21 mg/kg | Mean no. of shocks (Rattus norvegicus [9]): 23 | Mean no. of shocks (Rattus norvegicus [10]): 4.9 | Mean no. of shocks (Rattus norvegicus [11]): 4.6 | Mean no. of shocks (Rattus norvegicus [12]): 4.9 | Mean no. of shocks (Rattus norvegicus [13]): 7.9 | Mean no. of shocks (Rattus norvegicus [14]): 6.4 | half-life [24]: 2.4 h

CN1C(=O)CN=C(c2ccccc2)c2cc(Cl)ccc21 [DIAZEPAM]
ED50 (Mus musculus [25]): 0.5 mg/kg | Control (Mus musculus [26]): 0.44% | ED50 (Mus musculus [27]): > 30 mg/kg

C[C@H]1CN(C(=O)N2Cc3c(C(=O)OC(C)(C)C)ncn3-c3ccc(Cl)cc32)C[C@H](C)N1
clearance [28]: 17.8 mL/min/kg | AUC [29]: 5010 ng·h/mL | AUC [30]: 2620 ng·h/mL | Cmax [31]: 660 ng/mL | bioavailability [32]: 54% | Tmax [33]: 0.25 h | half-life [34]: 1.5 h | half-life [35]: 2.4 h | inhibition [1]: 45% | Ki [2]: 16.7 nM | Shift [3]: 0.37 | Change in Cl- current [4]: 0.4 | ED50 (Mus musculus [5]): > 30 mg/kg | Control (Mus musculus [6]): 69% | Acute electroshock activity (Mus musculus [36]): inactive | ED50 (Rattus norvegicus [8]): 7.4 mg/kg | Mean no. of shocks (Rattus norvegicus [9]): 14.8 | Mean no. of shocks (Rattus norvegicus [10]): 3.3 | Mean no. of shocks (Rattus norvegicus [11]): 3.9 | Mean no. of shocks (Rattus norvegicus [12]): 5.2 | Mean no. of shocks (Rattus norvegicus [13]): 8.8 | Mean no. of shocks (Rattus norvegicus [14]): 5.6 | Change in Cl- current [15]: 1.05
